Source: ChEMBL document CHEMBL1143284, “Synthesis of riccardin C and its seven analogues. Part 1: The role of their phenolic hydroxy groups as LXRalpha agonists” (Bioorg Med Chem Lett, 2009)
Calls of active or inactive are those of the source. The rule behind the calls is not given here.

Experiments:
[1] = molecular target: T1, Oxysterols receptor LXR-alpha (Homo sapiens) (UniProt Q13133); experiment: Agonist activity at full length LXRalpha expressed in african green monkey COS1 cells co-transfected with RXRalpha assessed as increase in LXR-response element driven luciferase reporter gene transactivation at 10 to 30 uM after 24 hrs; conditions: COS-1
T1 sequence (whole entry): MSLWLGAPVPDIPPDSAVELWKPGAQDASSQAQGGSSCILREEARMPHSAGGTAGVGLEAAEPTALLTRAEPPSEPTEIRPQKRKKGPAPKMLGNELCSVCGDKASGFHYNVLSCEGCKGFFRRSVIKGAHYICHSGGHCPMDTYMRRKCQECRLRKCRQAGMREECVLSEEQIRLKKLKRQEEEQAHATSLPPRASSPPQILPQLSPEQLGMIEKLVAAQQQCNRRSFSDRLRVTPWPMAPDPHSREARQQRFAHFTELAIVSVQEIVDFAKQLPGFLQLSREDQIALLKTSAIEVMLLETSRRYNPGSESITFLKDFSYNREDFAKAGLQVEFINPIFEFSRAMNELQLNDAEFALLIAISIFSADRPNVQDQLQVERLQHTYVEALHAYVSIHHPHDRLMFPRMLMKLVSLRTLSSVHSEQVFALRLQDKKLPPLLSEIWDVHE

[2] = molecular target: T2, Oxysterols receptor LXR-beta (Homo sapiens) (UniProt P55055); experiment: Agonist activity at full length LXRbeta expressed in african green monkey COS1 cells co-transfected with RXRalpha assessed as increase in LXR-response element driven luciferase reporter gene transactivation at 10 to 30 uM after 24 hrs; conditions: COS-1
T2 sequence (whole entry): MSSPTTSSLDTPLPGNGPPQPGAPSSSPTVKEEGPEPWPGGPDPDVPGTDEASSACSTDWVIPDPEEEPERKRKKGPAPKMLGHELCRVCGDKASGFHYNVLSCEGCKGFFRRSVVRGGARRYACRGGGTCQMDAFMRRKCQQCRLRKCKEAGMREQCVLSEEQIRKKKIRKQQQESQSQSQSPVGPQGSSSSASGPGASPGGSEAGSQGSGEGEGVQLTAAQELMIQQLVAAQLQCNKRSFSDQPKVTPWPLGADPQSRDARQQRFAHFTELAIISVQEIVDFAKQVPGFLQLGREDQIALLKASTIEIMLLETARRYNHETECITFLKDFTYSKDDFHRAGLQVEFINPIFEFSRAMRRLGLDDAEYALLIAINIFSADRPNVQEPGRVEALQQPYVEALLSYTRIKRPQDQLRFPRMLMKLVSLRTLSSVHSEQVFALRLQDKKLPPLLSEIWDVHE

[3] = molecular target: T2, Oxysterols receptor LXR-beta (Homo sapiens); experiment: Activation of full length LXRbeta expressed in african green monkey COS7 cells co-transfected with RXRalpha assessed as increase in LXR-response element driven luciferase reporter gene transactivation after 24 hrs; format: cell-based; conditions: COS-7
Summary of the method: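 Transient LXR/RXRα luciferase reporter assay in COS cells with β-galactosidase as internal control. Cells treated 24 h with test compounds at 10 or 30 μM, or TO901317 at 100 nM, in the presence of compactin to deplete endogenous LXR ligands. Luciferase activity in cell extracts normalized to β-galactosidase and expressed as fold induction over vehicle-treated cells.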

Row | SMILES | Activity [1] | Activity [2] | Activity [3]
1 | COc1ccc2c(c1)CCc1ccc(cc1)Oc1cc(ccc1OC)CCc1ccc-2c(O)c1 | inactive | inactive | –
2 | COc1cc2ccc1-c1ccc(O)cc1CCc1ccc(cc1)Oc1cc(ccc1O)CC2 | inactive | inactive | –
3 | COc1ccc2cc1Oc1ccc(cc1)CCc1cc(O)ccc1-c1ccc(cc1O)CC2 | inactive | inactive | –
4 | Oc1ccc2c(c1)CCc1ccc(cc1)Oc1cc(ccc1O)CCc1ccc-2c(O)c1 | – | – | inactive
5 | COc1ccc2c(c1)CCc1ccc(cc1)Oc1cc(ccc1O)CCc1ccc-2c(O)c1 | inactive | inactive | –
6 | COc1ccc2c(c1)CCc1ccc(cc1)Oc1cc(ccc1O)CCc1ccc-2c(OC)c1 | inactive | inactive | –
7 | COc1ccc2c(c1)CCc1ccc(cc1)Oc1cc(ccc1OC)CCc1ccc-2c(OC)c1 | inactive | inactive | –
8 | COc1ccc2cc1Oc1ccc(cc1)CCc1cc(O)ccc1-c1ccc(cc1OC)CC2 | inactive | inactive | –
